Measurements as given in ChEMBL document CHEMBL3616466, “Pyrazolo[3,4-h]quinolines promising photosensitizing agents in the treatment of cancer” (Eur J Med Chem, 2015).
Calls of active or inactive are those of the source. The rule behind the calls is not given here.

How the values were obtained:
[1] = tested on: MCF7; experiment: Photocytotoxicity against human MCF7 cells assessed as growth inhibition at 2.5 J/cm'2 irradiation for 30 mins followed by drug treated for 72 hrs by MTT assay; assay type: functional; details: MCF7, light or radiation study
How it was run: (§1)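 Cells seeded at 5 × 10³ per well and pre-incubated 24 h. Drug dilutions in HBSS (pH 7.2, from DMSO stock) added for 30 min at 37 °C, then UV-A irradiation at the stated dose. Drug solution then replaced with culture medium and plates incubated 72 h. Viability by MTT; GI50 from concentration series.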

[2] = Induction of singlet oxygen generation measured after UV-A irradiation by RNO bleaching assay; assay type: physicochemical
How it was run: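 Compound (2.2 × 10⁻⁵ M), RNO (4 × 10⁻⁵ M) and imidazole (4 × 10⁻⁵ M) in phosphate buffer pH 7.3 irradiated with increasing UV-A doses. Absorbance read at 440 nm; reported as % RNO bleaching.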

[3] = tested on: Jurkat; experiment: Induction of apoptosis in human Jurkat cells assessed as increase in cleaved caspase 3 level at 1 uM measured 24 hrs post 2.5 J/cm'2 irradiation by Western blot analysis; assay type: functional, cell-based
How it was run: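 Jurkat cells irradiated (2.5 J/cm²) with compound at 1 µM. At 24 h, cells washed in cold PBS and lysed on ice for 20 min. 20 µg protein run on 8–16% gradient gels and transferred to nitrocellulose. Probed with rabbit anti-caspase-3 and β-actin (1:1000, 2 h), then peroxidase anti-rabbit IgG; ECL detection.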

[4] = tested on: Jurkat; experiment: Photocytotoxicity against human Jurkat cells assessed as reduction of cell survival at 0.2 uM measured 72 hrs post 2.5 J/cm'2 irradiation by MTT assay in the presence of vitamin E, NaN3, DABCO, DMTU and MANN; assay type: functional, cell-based
How it was run: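 Jurkat cells irradiated at 2.5 J/cm² with compound in HBSS together with a scavenger: vitamin E 60 µM, NaN₃ 10 mM, DABCO 1 mM, GSH 1 mM, DMTU 1 mM or mannitol 10 mM. Medium replaced after irradiation; viability by MTT 72 h later.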

[5] = tested on: LoVo; experiment: Ratio of angelicin GI50 to compound GI50 for human LoVo cells assessed as growth inhibition at 3.75 J/cm'2 irradiation for 30 mins followed by drug treated for 72 hrs by MTT assay; assay type: functional
How it was run: (§2)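 Cells were pre-incubated 30 min at 37 °C with drug in HBSS, irradiated, then drug replaced with medium. Ratio is angelicin GI50 divided by compound GI50.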

[6] = tested on: Jurkat; experiment: Photocytotoxicity against human Jurkat cells assessed as growth inhibition at 1.25 J/cm'2 irradiation for 30 mins followed by drug treated for 72 hrs by MTT assay; assay type: functional; details: light or radiation study; how it was run: as §1
[7] = tested on: Jurkat; experiment: Induction of apoptosis in human Jurkat cells assessed as reduction in mitochondrial potential at 1 to 2 uM using JC-1 staining measured 24 hrs post 2.5 J/cm'2 irradiation by FACS assay; assay type: functional, cell-based
How it was run: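 At 24 h after 2.5 J/cm² irradiation with compound at 1 or 2 µM, Jurkat cells were pelleted and resuspended in HBSS with 1 µM JC-1. After 10 min at 37 °C, fluorescence read at 530 and 590 nm by flow cytometry. Mean ± SEM, n=3.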

[8] = tested on: HL-60; experiment: Photocytotoxicity against human HL60 cells assessed as growth inhibition at 1.25 J/cm'2 irradiation for 30 mins followed by drug treated for 72 hrs by MTT assay; assay type: functional; details: HL-60, light or radiation study; how it was run: as §1
[9] = tested on: Escherichia coli; experiment: Induction of DNA damage in Escherichia coli pBR322 DNA measured at 7.5 J/cm'2 UV-A irradiation by neutral agarose electrophoresis
How it was run: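 pBR322 plasmid (100 ng) in 10 mM phosphate buffer pH 7.2 irradiated at 7.5 J/cm² UV-A with compound at a compound/DNA ratio of 3/1. Aliquots incubated at 37 °C with Fpg or Endo III. Run on 1% agarose in TAE at 70 V for 4 h; supercoiled, open circular and linear bands quantified.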

[10] = tested on: A549; experiment: Photocytotoxicity against human A549 cells assessed as growth inhibition at 3.75 J/cm'2 irradiation for 30 mins followed by drug treated for 72 hrs by MTT assay; assay type: functional; details: A549, light or radiation study; how it was run: as §1
[11] = tested on: Jurkat; experiment: Induction of apoptosis in human Jurkat cells assessed as ROS production at 1 to 2 uM using HE and DCFDA staining measured 24 hrs post 2.5 J/cm'2 irradiation by FACS assay; assay type: functional, cell-based
[12] = tested on: HL-60; experiment: Photocytotoxicity against human HL60 cells assessed as growth inhibition at 2.5 J/cm'2 irradiation for 30 mins followed by drug treated for 72 hrs by MTT assay; assay type: functional; details: HL-60, light or radiation study; how it was run: as §1
[13] = tested on: Jurkat; experiment: Photocytotoxicity against human Jurkat cells assessed as growth inhibition at 2.5 J/cm'2 irradiation for 30 mins followed by drug treated for 72 hrs by MTT assay; assay type: functional; details: light or radiation study; how it was run: as §1
[14] = tested on: LoVo; experiment: Photocytotoxicity against human LoVo cells assessed as growth inhibition at 3.75 J/cm'2 irradiation for 30 mins followed by drug treated for 72 hrs by MTT assay; assay type: functional; details: light or radiation study; how it was run: as §1
[15] = tested on: LoVo; experiment: Photocytotoxicity against human LoVo cells assessed as growth inhibition at 2.5 J/cm'2 irradiation for 30 mins followed by drug treated for 72 hrs by MTT assay; assay type: functional; details: light or radiation study; how it was run: as §1
[16] = Induction of superoxide anion generation measured after UV-A irradiation by NBT reduction assay; assay type: physicochemical
How it was run: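 Compound (10⁻⁵ M) with nitroblue tetrazolium (1.6 × 10⁻⁴ M) in carbonate buffer pH 10 irradiated with increasing UV-A doses. Absorbance at 560 nm followed as the superoxide read-out.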

[17] = tested on: Jurkat; experiment: Induction of apoptosis in human Jurkat cells assessed as reduction in alive cells using Annexin-V and propidium iodide staining at 1 to 2 uM measured 24 hrs post 2.5 J/cm'2 irradiation by flow cytometry analysis; assay type: functional, cell-based
How it was run: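 Jurkat cells irradiated (2.5 J/cm²) with compound at 1 or 2 µM. After 24 h, co-stained with Annexin V-FITC and PI and analysed by flow cytometry (excitation 488 nm; emission 525 and 585 nm). Mean of three independent experiments.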

[18] = tested on: Jurkat; experiment: Induction of apoptosis in human Jurkat cells assessed as lysosome death at 1 to 2 uM using acridine orange staining measured 24 hrs post 2.5 J/cm'2 irradiation by flow cytometry; assay type: functional, cell-based
[19] = tested on: A549; experiment: Photocytotoxicity against human A549 cells assessed as growth inhibition at 2.5 J/cm'2 irradiation for 30 mins followed by drug treated for 72 hrs by MTT assay; assay type: functional; details: A549, light or radiation study; how it was run: as §1
[20] = tested on: MCF7; experiment: Photocytotoxicity against human MCF7 cells assessed as growth inhibition at 3.75 J/cm'2 irradiation for 30 mins followed by drug treated for 72 hrs by MTT assay; assay type: functional; details: MCF7, light or radiation study; how it was run: as §1
[21] = tested on: Jurkat; experiment: Induction of lipid peroxidation in human Jurkat cells at 2 uM measured 24 hrs post 2.5 J/cm'2 irradiation by TBA assay; assay type: functional, cell-based
How it was run: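 TBA test for TBARS performed on supernatant medium and on cell lysates 24 h post-irradiation. Mean ± SEM of three experiments.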

[22] = tested on: MCF7; experiment: Ratio of angelicin GI50 to compound GI50 for human MCF7 cells assessed as growth inhibition at 3.75 J/cm'2 irradiation for 30 mins followed by drug treated for 72 hrs by MTT assay; assay type: functional; how it was run: as §2
[23] = tested on: A549; experiment: Photocytotoxicity against human A549 cells assessed as inhibition of colony formation at 2.5 J/cm'2 irradiation after 1 to 2 weeks using crystal violet staining by optical microscopy; assay type: functional, cell-based
How it was run: (§3)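 A-549 cells (10 × 10³) plated in dishes. After 24 h, irradiated at 2.5 J/cm² with compound at varying concentrations. Medium replaced, then cultured 1–2 weeks with medium changes every 2–3 days. Stained with crystal violet; colonies of ≥50 cells counted visually. Expressed as % of untreated cells; mean ± SEM of three experiments.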

[24] = tested on: MCF7; experiment: Cytotoxicity against human MCF7 cells assessed as growth inhibition after 72 hrs by MTT assay; assay type: functional; details: MCF7, 72 h
How it was run: (§4)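 Cells (5 × 10³ per well) pre-incubated 24 h at 37 °C, 5% CO₂, then exposed in the dark to serial concentrations diluted from DMSO stock into complete medium for 72 h at 37 °C. Viability read by MTT; GI50 derived. LoVo in Ham's F-12, MCF-7 and A-549 in DMEM, all with 10% FBS and penicillin/streptomycin.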

[25] = tested on: A549; experiment: Photocytotoxicity against human A549 cells assessed as inhibition of colony formation at 0.0625 to 0.5 uM measured 24 hrs post 2.5 J/cm'2 irradiation after 1 to 2 weeks by optical microscopy; assay type: functional, cell-based; how it was run: as §3
[26] = tested on: Jurkat; experiment: Cytotoxicity against human Jurkat cells assessed as growth inhibition after 72 hrs by MTT assay; assay type: functional
[27] = tested on: HL-60; experiment: Cytotoxicity against human HL60 cells assessed as growth inhibition after 72 hrs by MTT assay; assay type: functional; details: HL-60, 72 h
[28] = tested on: A549; experiment: Cytotoxicity against human A549 cells assessed as growth inhibition after 72 hrs by MTT assay; assay type: functional; details: A549, 72 h; how it was run: as §4
[29] = tested on: LoVo; experiment: Cytotoxicity against human LoVo cells assessed as growth inhibition after 72 hrs by MTT assay; assay type: functional; how it was run: as §4

| SMILES | GI50 [1] | Activity [2] | Activity [3] | Ratio IC50 [5] | GI50 [6] | Activity [7] | GI50 [8] | Activity [9] | GI50 [10] | Activity [11] | GI50 [12] | GI50 [13] | GI50 [14] | GI50 [15] | Activity [16] | Activity [17] | Activity [18] | GI50 [19] | GI50 [20] | Activity [21] | also measured |
| --- | --- | --- | --- | --- | --- | --- | --- | --- | --- | --- | --- | --- | --- | --- | --- | --- | --- | --- | --- | --- | --- |
| Cn1c(=O)c(S(=O)(=O)c2ccccc2)cc2ccc3c(cnn3-c3ccc(Cl)cc3)c21 | 330 nM | Active | Active | 27 | 200 nM | Active | 390 nM | inactive | 80 nM | Active | 310 nM | 100 nM | 40 nM | 160 nM | Active | Active | Active | 260 nM | 170 nM | Active | Activity [4]: inactive; Ratio IC50 [22]: 8; Activity [23]: Dose-dependent effect |
| COc1ccc(-n2ncc3c2ccc2cc(S(=O)(=O)c4ccccc4)c(=O)n(C)c23)cc1 | 290 nM | Active | Active | 12 | 580 nM | Active | 610 nM | inactive | 80 nM | Active | 440 nM | 250 nM | 90 nM | 190 nM | Active | Active | Active | 270 nM | 140 nM | Active | GI50 [24]: 9600 nM; Activity [25]: Dose-dependent effect; GI50 [26]: > 20000 nM; GI50 [27]: > 20000 nM; GI50 [28]: > 20000 nM; GI50 [29]: > 20000 nM; Ratio IC50 [22]: 10; Activity [23]: Dose-dependent effect |
